# Test results published in ChEMBL document CHEMBL3091443, “Synthesis of novel 7-substituted pyrido[2',3':4,5]furo[3,2-d]pyrimidin-4-amines and their N-aryl analogues and evaluation of their inhibitory activity against Ser/Thr kinases” (Bioorg Med Chem Lett, 2013).
# Target: Glycogen synthase kinase-3 (Sus scrofa, UniProt B2LUN4+I6LNT8)
# Experiment: Inhibition of pig brain GSK3alpha/beta using YRRAAVPPSPSLSRHSSPHQpSEDEEE as substrate after 30 mins by scintillation counting analysis
# Outline: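 Screened first at 10 μM final; compounds giving under 50% inhibition at that level were recorded as IC50 >10 μM. Kinase activity was assayed in triplicate, and IC50 values are reported in μM.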
row,Structure (SMILES),IC50 [µM]
1,Fc1ccc(Nc2ncnc3c2oc2cccnc23)cc1Cl,> 10
2,COc1ccc(Nc2ncnc3c2oc2cc(-c4ccc5c(c4)OCO5)cnc23)cc1OC,> 10
3,Nc1ncnc2c1oc1cccnc12,> 10
4,COc1ccc(Nc2ncnc3c2oc2cc(-c4ccc5c(c4)OCO5)cnc23)cc1,> 10
5,c1nc(Nc2ccc3c(c2)OCO3)c2oc3cc(-c4ccc5c(c4)OCO5)cnc3c2n1,> 10
6,COc1ccc(Nc2ncnc3c2oc2cccnc23)cc1,> 10
7,Nc1ncnc2c1oc1cc(-c3ccc(Cl)c(Cl)c3)cnc12,> 10
8,c1ccc(Nc2ncnc3c2oc2cccnc23)cc1,> 10
9,Cc1ccc(-c2cnc3c(c2)oc2c(N)ncnc23)cc1,> 10
10,Clc1ccc(Nc2ncnc3c2oc2cc(-c4ccc5c(c4)OCO5)cnc23)cc1Cl,> 10
11,COc1ccc(Nc2ncnc3c2oc2cccnc23)cc1OC,> 10
12,COc1cc(Nc2ncnc3c2oc2cccnc23)cc(OC)c1OC,> 10
13,Nc1ncnc2c1oc1cc(-c3ccc(Cl)cc3Cl)cnc12,> 10
14,COc1ccc(-c2cnc3c(c2)oc2c(N)ncnc23)cc1,> 10
15,Nc1ncnc2c1oc1cc(-c3ccccc3)cnc12,> 10
16,Fc1ccc(Nc2ncnc3c2oc2cc(-c4ccc5c(c4)OCO5)cnc23)cc1Cl,> 10
17,Clc1ccc(Nc2ncnc3c2oc2cc(-c4ccc5c(c4)OCO5)cnc23)cc1,> 10
18,Nc1ncnc2c1oc1cc(-c3ccc4c(c3)OCO4)cnc12,> 10
19,c1cnc2c(c1)oc1c(Nc3ccc4c(c3)OCO4)ncnc12,> 10
20,c1ccc(Nc2ncnc3c2oc2cc(-c4ccc5c(c4)OCO5)cnc23)cc1,> 10
21,Fc1cc(Br)ccc1Nc1ncnc2c1oc1cccnc12,> 10
22,C1=COc2cc(Nc3ncnc4c3oc3cccnc34)ccc2O1,> 10
23,Nc1ncnc2c1oc1cc(-c3cccc(Cl)c3)cnc12,> 10
24,Cc1ccc(Nc2ncnc3c2oc2cc(-c4ccc5c(c4)OCO5)cnc23)cc1,> 10
25,COc1cc(Nc2ncnc3c2oc2cc(-c4ccc5c(c4)OCO5)cnc23)cc(OC)c1OC,> 10
26,COc1cc(Nc2ncnc3c2oc2cccnc23)cc(OC)c1,> 10

# Target: Cyclin-dependent kinase 5/CDK5 activator 1 (Homo sapiens, UniProt Q00535)
# Experiment: Inhibition of human recombinant CDK5/p25 using [gamma-33P]ATP as substrate after 30 mins by scintillation counting analysis
# Type: protein-complex assay
# Outline: (§1)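 Compounds were screened first at 10 µM final; those giving under 50% inhibition were scored as IC50 >10 µM, and the rest were taken to IC50 determination (µM). Kinase activities were assayed in triplicate, with standard deviation of single data points typically below 10%. Assay procedures are cited to earlier reports.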
# Chain of Cyclin-dependent kinase 5/CDK5 activator 1 (Q00535 whole entry): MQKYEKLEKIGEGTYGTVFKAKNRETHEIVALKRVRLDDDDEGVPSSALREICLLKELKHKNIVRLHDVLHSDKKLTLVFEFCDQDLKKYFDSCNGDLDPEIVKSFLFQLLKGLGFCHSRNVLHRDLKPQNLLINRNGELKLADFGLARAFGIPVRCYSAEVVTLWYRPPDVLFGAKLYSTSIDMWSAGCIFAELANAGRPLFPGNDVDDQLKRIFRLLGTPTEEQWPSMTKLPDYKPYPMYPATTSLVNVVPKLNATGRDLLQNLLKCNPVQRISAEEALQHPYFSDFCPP
# Chain of Cyclin-dependent kinase 5/CDK5 activator 1 (Q15078 whole entry, further chain): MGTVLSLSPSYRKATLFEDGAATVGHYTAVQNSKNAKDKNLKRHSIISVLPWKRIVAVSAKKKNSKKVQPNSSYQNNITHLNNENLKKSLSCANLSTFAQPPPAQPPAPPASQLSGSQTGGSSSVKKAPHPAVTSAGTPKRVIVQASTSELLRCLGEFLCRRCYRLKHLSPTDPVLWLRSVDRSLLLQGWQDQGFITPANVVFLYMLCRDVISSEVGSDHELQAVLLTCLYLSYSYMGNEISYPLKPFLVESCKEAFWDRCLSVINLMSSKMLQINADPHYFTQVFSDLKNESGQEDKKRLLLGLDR
row,Structure (SMILES),IC50 [µM]
1,Fc1ccc(Nc2ncnc3c2oc2cccnc23)cc1Cl,> 10
2,COc1ccc(Nc2ncnc3c2oc2cc(-c4ccc5c(c4)OCO5)cnc23)cc1OC,> 10
3,Nc1ncnc2c1oc1cccnc12,> 10
4,COc1ccc(Nc2ncnc3c2oc2cc(-c4ccc5c(c4)OCO5)cnc23)cc1,> 10
5,c1nc(Nc2ccc3c(c2)OCO3)c2oc3cc(-c4ccc5c(c4)OCO5)cnc3c2n1,> 10
6,COc1ccc(Nc2ncnc3c2oc2cccnc23)cc1,> 10
7,Nc1ncnc2c1oc1cc(-c3ccc(Cl)c(Cl)c3)cnc12,> 10
8,c1ccc(Nc2ncnc3c2oc2cccnc23)cc1,> 10
9,Cc1ccc(-c2cnc3c(c2)oc2c(N)ncnc23)cc1,> 10
10,Clc1ccc(Nc2ncnc3c2oc2cc(-c4ccc5c(c4)OCO5)cnc23)cc1Cl,> 10
11,COc1ccc(Nc2ncnc3c2oc2cccnc23)cc1OC,> 10
12,COc1cc(Nc2ncnc3c2oc2cccnc23)cc(OC)c1OC,> 10
13,Nc1ncnc2c1oc1cc(-c3ccc(Cl)cc3Cl)cnc12,> 10
14,COc1ccc(-c2cnc3c(c2)oc2c(N)ncnc23)cc1,> 10
15,Nc1ncnc2c1oc1cc(-c3ccccc3)cnc12,> 10
16,Fc1ccc(Nc2ncnc3c2oc2cc(-c4ccc5c(c4)OCO5)cnc23)cc1Cl,> 10
17,Clc1ccc(Nc2ncnc3c2oc2cc(-c4ccc5c(c4)OCO5)cnc23)cc1,> 10
18,Nc1ncnc2c1oc1cc(-c3ccc4c(c3)OCO4)cnc12,> 10
19,c1cnc2c(c1)oc1c(Nc3ccc4c(c3)OCO4)ncnc12,> 10
20,c1ccc(Nc2ncnc3c2oc2cc(-c4ccc5c(c4)OCO5)cnc23)cc1,> 10
21,Fc1cc(Br)ccc1Nc1ncnc2c1oc1cccnc12,> 10
22,C1=COc2cc(Nc3ncnc4c3oc3cccnc34)ccc2O1,> 10
23,Nc1ncnc2c1oc1cc(-c3cccc(Cl)c3)cnc12,> 10
24,Cc1ccc(Nc2ncnc3c2oc2cc(-c4ccc5c(c4)OCO5)cnc23)cc1,> 10
25,COc1cc(Nc2ncnc3c2oc2cc(-c4ccc5c(c4)OCO5)cnc23)cc(OC)c1OC,> 10
26,COc1cc(Nc2ncnc3c2oc2cccnc23)cc(OC)c1,> 10

# Target: Dual specificity tyrosine-phosphorylation-regulated kinase 1A (Rattus norvegicus, UniProt Q63470)
# Experiment: Inhibition of rat recombinant GST-tagged DYRK1A expressed in Escherichia coli using KKISGRLSPIMTEQ as substrate after 30 mins by scintillation counting analysis
# Outline: as §1
row,Structure (SMILES),IC50 [µM]
1,Fc1ccc(Nc2ncnc3c2oc2cccnc23)cc1Cl,> 10
2,COc1ccc(Nc2ncnc3c2oc2cc(-c4ccc5c(c4)OCO5)cnc23)cc1OC,> 10
3,Nc1ncnc2c1oc1cccnc12,> 10
4,COc1ccc(Nc2ncnc3c2oc2cc(-c4ccc5c(c4)OCO5)cnc23)cc1,> 10
5,c1nc(Nc2ccc3c(c2)OCO3)c2oc3cc(-c4ccc5c(c4)OCO5)cnc3c2n1,> 10
6,COc1ccc(Nc2ncnc3c2oc2cccnc23)cc1,> 10
7,Nc1ncnc2c1oc1cc(-c3ccc(Cl)c(Cl)c3)cnc12,> 10
8,c1ccc(Nc2ncnc3c2oc2cccnc23)cc1,> 10
9,Cc1ccc(-c2cnc3c(c2)oc2c(N)ncnc23)cc1,4.4
10,Clc1ccc(Nc2ncnc3c2oc2cc(-c4ccc5c(c4)OCO5)cnc23)cc1Cl,> 10
11,COc1ccc(Nc2ncnc3c2oc2cccnc23)cc1OC,> 10
12,COc1cc(Nc2ncnc3c2oc2cccnc23)cc(OC)c1OC,> 10
13,Nc1ncnc2c1oc1cc(-c3ccc(Cl)cc3Cl)cnc12,0.6
14,COc1ccc(-c2cnc3c(c2)oc2c(N)ncnc23)cc1,> 10
15,Nc1ncnc2c1oc1cc(-c3ccccc3)cnc12,3.1
16,Fc1ccc(Nc2ncnc3c2oc2cc(-c4ccc5c(c4)OCO5)cnc23)cc1Cl,> 10
17,Clc1ccc(Nc2ncnc3c2oc2cc(-c4ccc5c(c4)OCO5)cnc23)cc1,> 10
18,Nc1ncnc2c1oc1cc(-c3ccc4c(c3)OCO4)cnc12,2.3
19,c1cnc2c(c1)oc1c(Nc3ccc4c(c3)OCO4)ncnc12,> 10
20,c1ccc(Nc2ncnc3c2oc2cc(-c4ccc5c(c4)OCO5)cnc23)cc1,> 10
21,Fc1cc(Br)ccc1Nc1ncnc2c1oc1cccnc12,> 10
22,C1=COc2cc(Nc3ncnc4c3oc3cccnc34)ccc2O1,> 10
23,Nc1ncnc2c1oc1cc(-c3cccc(Cl)c3)cnc12,> 10
24,Cc1ccc(Nc2ncnc3c2oc2cc(-c4ccc5c(c4)OCO5)cnc23)cc1,> 10
25,COc1cc(Nc2ncnc3c2oc2cc(-c4ccc5c(c4)OCO5)cnc23)cc(OC)c1OC,> 10
26,COc1cc(Nc2ncnc3c2oc2cccnc23)cc(OC)c1,> 10

# Target: Dual specificity protein kinase CLK1 (Homo sapiens, UniProt P49759)
# Experiment: Inhibition of human recombinant GST-tagged CLK1 expressed in Escherichia coli using GRSRSRSRSRSR as substrate
# Outline: as §1
# Chain of Dual specificity protein kinase CLK1 (P49759 whole entry): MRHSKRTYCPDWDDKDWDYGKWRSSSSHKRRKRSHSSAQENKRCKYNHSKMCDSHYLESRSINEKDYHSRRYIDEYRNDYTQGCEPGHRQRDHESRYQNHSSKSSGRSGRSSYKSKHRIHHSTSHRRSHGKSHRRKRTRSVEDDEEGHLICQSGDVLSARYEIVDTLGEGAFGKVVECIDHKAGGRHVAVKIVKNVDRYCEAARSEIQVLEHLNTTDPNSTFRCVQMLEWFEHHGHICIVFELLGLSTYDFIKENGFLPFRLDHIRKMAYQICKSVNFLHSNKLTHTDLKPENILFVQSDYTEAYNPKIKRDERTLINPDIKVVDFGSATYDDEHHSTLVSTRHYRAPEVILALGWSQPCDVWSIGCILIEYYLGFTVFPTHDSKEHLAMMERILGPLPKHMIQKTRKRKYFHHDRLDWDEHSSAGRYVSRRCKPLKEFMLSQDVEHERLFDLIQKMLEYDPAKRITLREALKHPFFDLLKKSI
row,Structure (SMILES),IC50 [µM]
1,Fc1ccc(Nc2ncnc3c2oc2cccnc23)cc1Cl,> 10
2,COc1ccc(Nc2ncnc3c2oc2cc(-c4ccc5c(c4)OCO5)cnc23)cc1OC,> 10
3,Nc1ncnc2c1oc1cccnc12,> 10
4,COc1ccc(Nc2ncnc3c2oc2cc(-c4ccc5c(c4)OCO5)cnc23)cc1,> 10
5,c1nc(Nc2ccc3c(c2)OCO3)c2oc3cc(-c4ccc5c(c4)OCO5)cnc3c2n1,> 10
6,COc1ccc(Nc2ncnc3c2oc2cccnc23)cc1,> 10
7,Nc1ncnc2c1oc1cc(-c3ccc(Cl)c(Cl)c3)cnc12,> 10
8,c1ccc(Nc2ncnc3c2oc2cccnc23)cc1,> 10
9,Cc1ccc(-c2cnc3c(c2)oc2c(N)ncnc23)cc1,0.61
10,Clc1ccc(Nc2ncnc3c2oc2cc(-c4ccc5c(c4)OCO5)cnc23)cc1Cl,> 10
11,COc1ccc(Nc2ncnc3c2oc2cccnc23)cc1OC,> 10
12,COc1cc(Nc2ncnc3c2oc2cccnc23)cc(OC)c1OC,> 10
13,Nc1ncnc2c1oc1cc(-c3ccc(Cl)cc3Cl)cnc12,0.049
14,COc1ccc(-c2cnc3c(c2)oc2c(N)ncnc23)cc1,> 10
15,Nc1ncnc2c1oc1cc(-c3ccccc3)cnc12,0.69
16,Fc1ccc(Nc2ncnc3c2oc2cc(-c4ccc5c(c4)OCO5)cnc23)cc1Cl,> 10
17,Clc1ccc(Nc2ncnc3c2oc2cc(-c4ccc5c(c4)OCO5)cnc23)cc1,> 10
18,Nc1ncnc2c1oc1cc(-c3ccc4c(c3)OCO4)cnc12,0.32
19,c1cnc2c(c1)oc1c(Nc3ccc4c(c3)OCO4)ncnc12,> 10
20,c1ccc(Nc2ncnc3c2oc2cc(-c4ccc5c(c4)OCO5)cnc23)cc1,> 10
21,Fc1cc(Br)ccc1Nc1ncnc2c1oc1cccnc12,> 10
22,C1=COc2cc(Nc3ncnc4c3oc3cccnc34)ccc2O1,> 10
23,Nc1ncnc2c1oc1cc(-c3cccc(Cl)c3)cnc12,1
24,Cc1ccc(Nc2ncnc3c2oc2cc(-c4ccc5c(c4)OCO5)cnc23)cc1,> 10
25,COc1cc(Nc2ncnc3c2oc2cc(-c4ccc5c(c4)OCO5)cnc23)cc(OC)c1OC,> 10
26,COc1cc(Nc2ncnc3c2oc2cccnc23)cc(OC)c1,> 10

# Test system: not listed separately
# Experiment: Inhibition of pig brain CK1delta/epsilon using RRKHAAIGpSAYSITA as substrate after 30 mins by scintillation counting analysis
# Set-up: species or system Sus scrofa
# Outline: as §1
row,Structure (SMILES),IC50 [µM]
1,Fc1ccc(Nc2ncnc3c2oc2cccnc23)cc1Cl,> 10
2,COc1ccc(Nc2ncnc3c2oc2cc(-c4ccc5c(c4)OCO5)cnc23)cc1OC,> 10
3,Nc1ncnc2c1oc1cccnc12,> 10
4,COc1ccc(Nc2ncnc3c2oc2cc(-c4ccc5c(c4)OCO5)cnc23)cc1,> 10
5,c1nc(Nc2ccc3c(c2)OCO3)c2oc3cc(-c4ccc5c(c4)OCO5)cnc3c2n1,> 10
6,COc1ccc(Nc2ncnc3c2oc2cccnc23)cc1,> 10
7,Nc1ncnc2c1oc1cc(-c3ccc(Cl)c(Cl)c3)cnc12,> 10
8,c1ccc(Nc2ncnc3c2oc2cccnc23)cc1,> 10
9,Cc1ccc(-c2cnc3c(c2)oc2c(N)ncnc23)cc1,> 10
10,Clc1ccc(Nc2ncnc3c2oc2cc(-c4ccc5c(c4)OCO5)cnc23)cc1Cl,> 10
11,COc1ccc(Nc2ncnc3c2oc2cccnc23)cc1OC,> 10
12,COc1cc(Nc2ncnc3c2oc2cccnc23)cc(OC)c1OC,> 10
13,Nc1ncnc2c1oc1cc(-c3ccc(Cl)cc3Cl)cnc12,> 10
14,COc1ccc(-c2cnc3c(c2)oc2c(N)ncnc23)cc1,> 10
15,Nc1ncnc2c1oc1cc(-c3ccccc3)cnc12,> 10
16,Fc1ccc(Nc2ncnc3c2oc2cc(-c4ccc5c(c4)OCO5)cnc23)cc1Cl,> 10
17,Clc1ccc(Nc2ncnc3c2oc2cc(-c4ccc5c(c4)OCO5)cnc23)cc1,> 10
18,Nc1ncnc2c1oc1cc(-c3ccc4c(c3)OCO4)cnc12,> 10
19,c1cnc2c(c1)oc1c(Nc3ccc4c(c3)OCO4)ncnc12,> 10
20,c1ccc(Nc2ncnc3c2oc2cc(-c4ccc5c(c4)OCO5)cnc23)cc1,> 10
21,Fc1cc(Br)ccc1Nc1ncnc2c1oc1cccnc12,> 10
22,C1=COc2cc(Nc3ncnc4c3oc3cccnc34)ccc2O1,> 10
23,Nc1ncnc2c1oc1cc(-c3cccc(Cl)c3)cnc12,> 10
24,Cc1ccc(Nc2ncnc3c2oc2cc(-c4ccc5c(c4)OCO5)cnc23)cc1,> 10
25,COc1cc(Nc2ncnc3c2oc2cc(-c4ccc5c(c4)OCO5)cnc23)cc(OC)c1OC,> 10
26,COc1cc(Nc2ncnc3c2oc2cccnc23)cc(OC)c1,> 10
